Where “and” joins values, the source holds several entries; their conditions need not be identical. Equal values may be shown once.
Tests used:
[1] = species: Rattus norvegicus; assay: Compound was evaluated against compound induced depolarization of NMDA receptor in rat cortical slice preparation; type: functional
In short: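 Cortical slice preparation in which depolarization was induced by 40 μM NMDA. Antagonism was measured as inhibition of this depolarization, and […].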

[2] = Compound was evaluated for high binding affinity towards glycine site on the NMDA receptor; parameters: species or system Rattus norvegicus
[3] = species: Xenopus sp.; assay: Compound was evaluated for blocking of depolarization induced by 30 uM AMPA in xenopus oocytes injected with rat brain m-RNA; type: functional, frog
[4] = species: Xenopus sp.; assay: Compound was evaluated for blocking of depolarization induced by 30 uM NMDA in xenopus oocytes injected with rat brain m-RNA
[5] = biological target: Glutamate receptor ionotropic AMPA (Homo sapiens, UniProt P42261+P42262+P42263+P48058); assay: Binding affinity against Ionotropic glutamate receptor AMPA using [3H]AMPA as a radioligand; type: protein-complex assay
[6] = species: Rattus norvegicus; assay: Inhibitory activity against compound induced depolarization of AMPA receptor in rat cortical slice preparation; type: functional
In short: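 Cortical slice preparation. Depolarizations evoked by 40 μM AMPA or 40 μM quisqualic acid (QUIS); the value is the IC50 for inhibition of the agonist response.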

[7] = species: Rattus norvegicus; assay: Inhibitory activity against compound induced depolarization of NMDA receptor in rat cortical slice preparation; type: functional
In short: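 Cortical slice preparation. Depolarizations evoked by 40 μM NMDA; the value is the IC50 for inhibition of the NMDA response.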

[8] = species: Rattus norvegicus; assay: Inhibitory activity against compound induced depolarization of Kainic acid receptor in rat cortical slice preparation; type: functional
In short: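 Cortical slice depolarizations evoked by 10 μM kainic acid. Test compound at concentrations up to 100 μM; the value is the IC50 for inhibition.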

[9] = biological target: Glutamate NMDA receptor; assay: Binding affinity against NMDA receptor using [3H]-CGS- 19755 as a radioligand in rat
In short: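 Displacement of the selective NMDA-site radioligand [3H]CGS 19755. Run in triplicate unless otherwise indicated; IC50 reported.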

[10] = biological target: Glutamate receptor ionotropic kainate; assay: Binding affinity against Ionotropic glutamate receptor kainate using [3H]-Kainic acid as a radioligand; type: protein-complex assay
In short: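 Displacement of [3H]kainic acid from kainate receptor sites. Run in triplicate unless otherwise indicated; IC50 reported.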

[11] = Binding affinity towards glycine site on the NMDA receptor was determined; parameters: species or system Rattus norvegicus

Row | Compound | IC50 ([6]; Rattus norvegicus) | IC50 ([7]; Rattus norvegicus) | IC50 [8] | IC50 [9] | IC50 [5] | IC50 [10] | IC50 [6] | IC50 [7] | also measured
1 | O=C1Nc2cc(Cl)ccc2CC1[N+](=O)[O-] (centres undefined) |  |  |  |  |  |  |  |  | KbS [1]: 6.7 µM and 9.2 µM; IC50 [2]: 0.41 µM
2 | O=[N+]([O-])c1ccc2cc(NS(=O)(=O)C(F)(F)F)c(O)nc2c1 |  |  |  |  |  |  |  |  | Ki [3]: 0.37 µM; Ki [4]: 0.62 µM; Ki [5]: 0.6 µM
3 | O=C(O)[C@H]1CC[C@H]2CN[C@H](C(=O)O)C[C@H]2C1 (racemic) | > 100 µM | > 100 µM | > 100 µM | > 100 µM | > 100 µM |  |  |  | 
4 | O=C(O)[C@@H]1C[C@H]2C[C@@H](c3nnn[nH]3)CC[C@H]2CN1 (racemic) |  |  | > 100 µM | 1.6 µM | 12.8 µM | 31.8 µM | 40.9 µM | 7.5 µM | 
5 | O=C(O)[C@@H]1C[C@H]2C[C@H](c3nnn[nH]3)CC[C@H]2CN1 (racemic) | > 100 µM | 65 µM |  | 38.4 µM | > 100 µM | > 100 µM |  |  | 
6 | O=C(O)[C@@H]1C[C@H]2C[C@@H](Cc3nnn[nH]3)CC[C@H]2CN1 (racemic) | > 100 µM | 1.4 µM | > 100 µM | 0.82 µM | 84.5 µM | > 100 µM |  |  | 
7 | O=C(O)[C@@H]1C[C@H]2C[C@@H](CCc3nn[nH]n3)CC[C@H]2CN1 (racemic) [TEZAMPANEL ANHYDROUS] | 6 µM | 61.3 µM | 31.7 µM | 26.4 µM |  | 247 µM |  |  | 
8 | O=C(O)[C@@H]1C[C@H]2C[C@@H](c3nnn[nH]3)CC[C@H]2CN1 (stereo in doubt; (+)-6) |  |  |  | > 100 µM | > 100 µM | > 100 µM | > 100 µM | > 100 µM | 
9 | O=C(O)[C@@H]1C[C@H]2C[C@@H](c3nnn[nH]3)CC[C@H]2CN1 (stereo in doubt; (-)-6) |  |  |  | 1 µM | 5.7 µM | 21 µM | 13.2 µM | 4.1 µM | 
10 | O=[N+]([O-])c1cc2nc(O)c(O)nc2cc1[N+](=O)[O-] [DNQX] |  |  |  |  |  |  |  |  | Ki [11]: 0.39 µM; Ki [5]: 0.36 µM

Source: ChEMBL document CHEMBL1128208, “(3SR,4aRS,6SR,8aRS)-6-(1H-tetrazol-5-yl)decahydroisoquinoline-3-carboxylic acid, a novel, competitive, systemically active NMDA and AMPA receptor antagonist” (J Med Chem, 1995)
